The sample as a whole holds a higher share of hits than the screen did.
TLR4-MyD88 BLA = inhibitors of TLR4-MyD88 association in cells, primary screen, cell-based, HeLa CL3-4, BLA complementation, FRET ratio | Toll-like receptor 4 (Homo sapiens) + Myeloid differentiation primary response protein … | HeLa CL3-4 TLR4/MyD88 BLA complementation | inhibition, % at 8.4 µM | actives 0.18% (n = 200,000); in the data active means inhibition above about 25%
NOD2-RIPK2 inh = NOD2-RIPK2 binding disruptors in cells, primary screen, fluorescence, CHO cells, BLA complementation; Receptor-interacting serine/threonine-protein kinase 2 (Homo sapiens), O43353; CCF4 ratio; inhibition, % at 4.98 µM; actives 0.38% (n = 360,000); AID 624267, 2012; in the data active means inhibition above about 21%
UPR CHOP act = activators of apoptotic CHOP UPR arm, primary screen, cell-based, CHO-CHOP luciferase reporter, luminescence, uHTS | activation, % at 10 µM | AID 449763, 2010 | actives 0.34% (n = 330,000) | UPR activation; percent of tunicamycin response over DMSO baseline;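 active means at 10 µM dose, activation of 40% or more, normalized to positive control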
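System: CHO-CHOP luciferase reporter cell line | Buffer or medium: F12 medium containing 10% fetal bovine serum | Doses: One dose, 10 µM in 0.5% DMSO | Times: 6 h compound exposure at 37 °C after overnight seeding | Signal: Luciferase luminescence | Read-out: % activation vs tunicamycin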
TLR9-MyD88 inh = inhibitors of TLR9-MyD88 association in cells, primary screen, cell-based, CHO, BLA complementation, fluorescence; actives 0.21% (n = 340,000); CCF4 FRET ratio; Toll-like receptor 9 (Homo sapiens) + Myeloid differentiation primary response protein …; inhibition, % at 4.98 µM;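 active means inhibition above the mean over all tested compounds plus 3 SD, cut at about 21% in these data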
UPR XBP1 act = activators of adaptive XBP1 UPR arm, primary screen, cell-based, CHO-XBP1 luciferase reporter, luminescence, uHTS; IRE1-XBP1 UPR activation; percent of tunicamycin response, DMSO as zero; activation, % at 20 µM; actives 0.33% (n = 330,000); AID 463104, 2010;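 active means versus positive control, 20 µM dose yields 30% or more activation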
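Material – CHO cell line with stable XBP1 luciferase reporter · Buffer or medium – F12 plus 10% FBS · Compound – single point, 20 µM final compound, 1% DMSO · Schedule – 16-18 h cell attachment at 37 °C, then 6 h compound exposure · Signal – Steady-Glo luminescence read · Benchmarks – high control tunicamycin 10 µg/mL final, low control DMSO vehicle only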
CHOP inh = inhibitors of CHOP promoter induction, primary screen, cell-based, unfolded protein response, luciferase reporter; CHO-K1 CHOP-promoter luciferase, tunicamycin-induced, 15-18 h; inhibition, % at 10 µM; actives 3.8% (n = 220,000); AID 2732, 2010;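 active means compounds that reduced the stress-induced luciferase reporter signal by more than about 70% of percent inhibition, limit read from the data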
CHOP inh conf = retest of CHOP induction inhibitors, confirmation, cell-based | CHO-CHOP promoter luciferase reporter, tunicamycin-induced, luminescence | AID 504437, 2011 | shares compounds with CHOP inh | inhibition, % at 10 µM | actives 45% (n = 2,100);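 active means mean of three repeat readings of reporter signal inhibition above a set limit, cut at about 70% in these data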
A number is an active result; n = inactive; x = no result given.

SMILES | TLR4-MyD88 BLA | NOD2-RIPK2 inh | UPR CHOP act | TLR9-MyD88 inh | UPR XBP1 act | CHOP inh | CHOP inh conf
C[C@]12c3[nH]c4cc(-c5ccco5)ccc4c3CCN1C(=O)[C@@H](CC(=O)NCc1cccc(C(F)(F)F)c1)C[C@@H]2C(=O)N1CCCCC1 | x | n | n | n | n | x | x
O=C(Nc1ccccc1)c1cc(C2COCCN2C(=O)c2cccs2)on1 (configuration not stated) | x | n | x | x | x | x | x
O=c1[nH]c(Sc2ccc([N+](=O)[O-])cc2[N+](=O)[O-])nc2ccccc12 | x | n | n | n | n | x | x
OCCCNc1cc(-c2ccnc(Nc3cccc(Cl)c3)n2)ccn1 | x | n | n | n | n | 103 | 107
CN(C)c1ccc(C(CNS(=O)(=O)c2ccc(F)c(F)c2)c2c[nH]c3ccccc23)cc1 (configuration not stated) | n | n | n | n | n | 109.6 | 115.6
CSC(SC)=C(C#N)C(=O)c1ccccc1 | x | n | n | n | n | 106.7 | 102.0
C=CCc1cccc(/C=N/NC(=O)CCC(=O)Nc2ccc(C)cc2)c1O | n | n | n | n | n | 98.1 | n
Cc1ccc2nc(-c3ccc(SCC(=O)Nc4nnc(C)s4)nc3)[nH]c2c1 | n | n | n | n | n | 104.8 | n
O=C(c1ccc(COc2ccc(Cl)cc2)o1)N1N=C(C(F)F)CC1(O)C(F)F (configuration not stated) | n | n | n | n | n | 108.5 | 130.0
Cc1cccc(NC(=O)/C(=C\c2ccc([N+](=O)[O-])o2)NC(=O)c2ccc(Cl)cc2)c1 | n | n | x | n | x | 101.1 | n
Cc1cc2ncn(/N=C/c3ccc([N+](=O)[O-])s3)c2cc1C | n | n | x | n | x | n | x
CC(O)(c1cccnc1)c1nc(/C=C/c2ccccc2)cs1 (configuration not stated) | x | n | x | x | x | x | x
C=CCn1c(SCC(=O)c2[nH]c(C)c(C(=O)OCC)c2C)nc2scc(-c3ccc(OC)c(OC)c3)c2c1=O | n | n | x | n | x | 106 | n
O=C(/C=C/Nc1ccc(S(=O)(=O)Nc2ncccn2)cc1)c1ccc(Cl)c(Cl)c1 | n | n | n | n | n | 102.3 | n
O=C(Nc1cccc(Cl)c1)c1ccc(Cn2cc(Cl)cn2)cc1 | n | n | n | n | n | n | x
O=C1C(=C2SCCCS2)CC/C1=C\c1ccc(F)cc1 | n | n | n | n | n | 107.6 | 114.6
Nc1cccc2c1C(=O)N(C(=O)/C=C/c1cccc(F)c1)C2=O | n | n | n | n | n | 103.4 | 127.0
Cc1nc2ccccc2c(=O)n1-c1cccc(NC(=O)c2cccs2)c1 | x | n | n | n | n | x | x
O=C1CC(c2ccco2)CC(O)=C1C=Nc1cc(Cl)ccc1O (configuration not stated) | n | n | n | n | n | n | x
CCCn1c(SCc2nc(N)nc(N3CCCCC3)n2)nc2c1c(=O)n(C)c(=O)n2C | n | n | n | n | n | n | x
O=C1NN(c2ccccc2)C(=O)/C1=C/c1ccc(-c2ccc(Cl)c(C(=O)O)c2)o1 | n | n | x | n | x | n | x
COc1ccc(-n2c(SCC(=O)NCC3CCCO3)nc3ccccc3c2=O)cc1Cl (configuration not stated) | x | n | x | n | x | x | x
O=C(O)CCC/C=C\C[C@@H]1[C@@H](/C=C/[C@H](O)C2Cc3ccccc3C2)[C@@H](F)C[C@@H]1O | x | x | x | x | x | n | x
Cc1ccc(C)c(C(=O)CN2C(=O)NC3(CCCCCC3)C2=O)c1 | x | n | n | n | n | x | x
COC(=O)/C=C1\OC(c2ccccc2)=CC1=O | n | x | n | x | n | 108.3 | n
SMILES | TLR4-MyD88 BLA | NOD2-RIPK2 inh | UPR CHOP act | TLR9-MyD88 inh | UPR XBP1 act | CHOP inh | CHOP inh conf
NC(=S)n1[nH]c(-c2ccc([N+](=O)[O-])cc2)c(N=Nc2cccc([N+](=O)[O-])c2)c1=O | n | n | x | n | x | 102 | 98
COC/C=C/C1=CC2=CC(=O)C(C)(OC(=O)C3CCCC3)C(=O)C2=CO1 (configuration not stated) | x | n | n | n | n | 99.1 | n
Cc1ccccc1NC(=O)C(=Cc1ccc(C(=O)O)cc1)C(=O)Nc1ccccc1C | n | n | x | n | x | 102.9 | n
Oc1ccc(F)cc1-c1cc(-c2ccc3c(c2)OCCO3)n[nH]1 | n | n | n | n | n | 98.9 | n
O=C(O)CC(C(=O)O)C(=Cc1ccccc1)c1ccccc1 (configuration not stated) | x | n | x | n | x | x | x
Cc1cc(Nc2ccc(Cl)cc2)nc(NCc2ccccc2)n1 | n | n | n | n | n | 107 | 81
CC(N)C1CCC(C(=O)Nc2ccncc2)CC1 (configuration not stated) | x | x | x | x | x | n | x
COC(=O)c1cn(Nc2ncc(C(F)(F)F)cc2Cl)c(=O)c2ccccc12 | n | n | n | n | n | 98.8 | n
CCOc1ccc(/C=C2\CCC(C3CCCC3)C2=O)cc1 (configuration not stated) | x | n | n | n | n | x | x
CCOc1ccc(NC(=O)c2ccccc2NC(=O)CN(C)CC(=O)Nc2ccc(C)cc2)cc1 | n | n | n | n | n | 107 | n
CCN(C(=O)CSc1nnc(C)n1-c1ccc(C)cc1)c1c(N)n(Cc2ccccc2)c(=O)[nH]c1=O | x | n | x | n | x | x | x
COc1ccc(CN(C)C2c3ccccc3-c3ccccc32)cc1 | n | n | n | n | n | 106.1 | n
Cc1cc(SCC(=O)N/N=C/c2ccccc2C(=O)O)c(C)cc1Br | x | n | n | n | n | x | x
CC(Oc1cc2oc(=O)cc(-c3ccccc3)c2cc1Cl)C(=O)NCC1CCC(C(=O)O)CC1 (configuration not stated) | x | n | n | n | n | x | x
CC1=C/C(=N\OS(=O)(=O)c2ccccc2)C(C(C)C)=CC1=O | n | n | x | n | x | n | x
CCCC(=O)N1CCCC1(C)C(=O)NCc1c(F)ccc(C)c1F (configuration not stated) | x | n | x | x | x | x | x
O=C(NNC(=O)c1cccc2ccccc12)c1ccc(-c2ccccc2)cc1 | n | n | n | n | n | 98 | 82
CNc1cc(-c2ccc(O)cc2C)ncn1 | x | n | x | x | x | x | x
COC(=O)[C@@]1(Cc2ccc(F)cc2)[C@H]2c3cc(C(=O)N(C)C)n(CCc4c[nH]c5ccc(O)cc45)c3C[C@H]2CN1C(=O)c1ccccc1 | x | n | x | x | x | x | x
O=C(NCc1ccncc1)[C@@H]1CCCN1C(=O)[C@H]1CCCN1 | x | n | x | x | x | x | x
CCOC1=C2[C@@H](CN(S(=O)(=O)c3ccc(C)cc3)[C@H]2c2ccccc2F)[C@H]2C(=O)N(c3ccccc3)C(=O)[C@H]2C1 | x | n | x | x | x | x | x
BrC(=C\c1ccccc1)/C=N/N1CCN(Cc2ccccc2)CC1 | n | n | n | n | n | 98 | n
